# Experimental data published in PubChem BioAssay AID623984 (Vanderbilt High Throughput Screening Facility, 2012).
# Active and inactive are the calls of the source. How the calls were made is not given here.
# Molecular target: Inward rectifier potassium channel 2 (Homo sapiens) (UniProt P63252)
# Experiment: KCNJ2 inward rectifier thallium flux activity – cell-based, human, concentration-response, selectivity assay for GIRK activator project, dose response (AID 623984)
# In short: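 Material: hKir2.1 T-REx-293 cells, tetracycline-induced; Dosing: compound addition solution containing 0.2% DMSO; Times: 4 min compound pre-incubation before stimulus; Signal: FluoZin-2 thallium-flux fluorescence at 1 Hz; Benchmarks: vehicle and uninduced-cell wells; Replicates: triplicate wells, four-parameter logistic curve fits.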
# Inward rectifier potassium channel 2 (Homo sapiens), sequence (P63252 whole entry, looked up): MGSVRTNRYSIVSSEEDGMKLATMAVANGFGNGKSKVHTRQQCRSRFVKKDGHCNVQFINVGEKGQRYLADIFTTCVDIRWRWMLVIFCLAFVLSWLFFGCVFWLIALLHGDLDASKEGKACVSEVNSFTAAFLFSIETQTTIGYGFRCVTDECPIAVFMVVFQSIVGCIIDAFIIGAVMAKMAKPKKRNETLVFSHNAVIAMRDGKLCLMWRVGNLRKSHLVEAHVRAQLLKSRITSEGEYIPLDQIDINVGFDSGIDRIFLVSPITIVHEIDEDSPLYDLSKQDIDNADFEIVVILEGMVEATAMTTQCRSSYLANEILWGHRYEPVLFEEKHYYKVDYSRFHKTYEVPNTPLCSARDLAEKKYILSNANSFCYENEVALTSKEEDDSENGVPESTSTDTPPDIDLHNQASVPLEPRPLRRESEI
structure (smiles),measurement,value
Cc1cc(NC(=O)Nc2ccc(F)c(F)c2)n(-c2ccccc2)n1,outcome,inactive
